Laboratory results: ChEMBL document CHEMBL5236607, “Membrane-Active Cyclic Amphiphilic Peptides: Broad-Spectrum Antibacterial Activity Alone and in Combination with Antibiotics” (J Med Chem, 2022)
Peptide text beside a SMILES is read from it.

Experiments:
Assay type in all cases: functional
[1] = system: Pseudomonas aeruginosa; assay: Synergistic antibacterial activity against Pseudomonas aeruginosa ATCC […] fractional inhibitory concentration index incubated for 24 hrs in presence of meropenem by checkerboard assay
[2] = system: Staphylococcus aureus; assay: Synergistic antibacterial activity against methicillin resistant Staphylococcus aureus ATCC BAA-1556 incubated for 24 hrs in presence of tobramycin by checkerboard assay
Method in brief: (§1)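 Checkerboard assay. Inoculum from an LB overnight culture at 0.5 McFarland, diluted 1/150 in MH media. […] Incubated 37 °C for 24 h. FICI = MIC combination/MIC alone summed over both agents. Triplicate.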

[3] = system: Pseudomonas aeruginosa; assay: Synergistic antibacterial activity against Pseudomonas aeruginosa ATCC […] assessed as fractional inhibitory concentration index incubated for 24 hrs in presence of tetracycline by checkerboard assay
[4] = system: Klebsiella pneumoniae; assay: Synergistic antibacterial activity against Klebsiella pneumoniae ATCC BAA-1705 fractional inhibitory concentration incubated for 24 hrs in presence of polymyxin B by checkerboard assay
Method in brief: (§2)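 Checkerboard assay in MH broth. Inoculum from an LB overnight culture set to 0.5 McFarland and diluted 1/150. […] Each agent was also titrated alone. Incubation 24 h at 37 °C. FIC = combination MIC/individual MIC; FICI = sum of the FICs. Triplicate.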

[5] = system: Escherichia coli; assay: Synergistic antibacterial activity against Escherichia coli ATCC 25922 assessed as fractional inhibitory concentration incubated for 24 hrs in presence of tetracycline by checkerboard assay; method in brief: as §2
[6] = system: Klebsiella pneumoniae; assay: Synergistic antibacterial activity against Klebsiella pneumoniae ATCC BAA-1705 fractional inhibitory concentration index incubated for 24 hrs in presence of polymyxin B by checkerboard assay
[7] = system: Pseudomonas aeruginosa; assay: Synergistic antibacterial activity against Pseudomonas aeruginosa ATCC […] fractional inhibitory concentration incubated for 24 hrs in presence of metronidazole by checkerboard assay
[8] = system: Klebsiella pneumoniae; assay: Synergistic antibacterial activity against Klebsiella pneumoniae ATCC BAA-1705 fractional inhibitory concentration incubated for 24 hrs in presence of clindamycin by checkerboard assay; method in brief: as §2
[9] = system: Escherichia coli; assay: Synergistic antibacterial activity against Escherichia coli ATCC 25922 incubated for 24 hrs in presence of polymyxin B by checkerboard assay; method in brief: as §2
[10] = system: Escherichia coli; assay: Synergistic antibacterial activity against Escherichia coli ATCC 25922 fractional inhibitory concentration incubated for 24 hrs in presence of polymyxin B by checkerboard assay; method in brief: as §2
[11] = system: Klebsiella pneumoniae; assay: Synergistic antibacterial activity against Klebsiella pneumoniae ATCC BAA-1705 fractional inhibitory concentration index incubated for 24 hrs in presence of Ciprofloxacin by checkerboard assay; method in brief: as §2
[12] = system: Klebsiella pneumoniae; assay: Synergistic antibacterial activity against Klebsiella pneumoniae ATCC BAA-1705 fractional inhibitory concentration index incubated for 24 hrs in presence of clindamycin by checkerboard assay; method in brief: as §2
[13] = system: Staphylococcus aureus; assay: Synergistic antibacterial activity against methicillin resistant Staphylococcus aureus ATCC BAA-1556 incubated for 24 hrs in presence of vancomycin by checkerboard assay; method in brief: as §1
[14] = system: Klebsiella pneumoniae; assay: Synergistic antibacterial activity against Klebsiella pneumoniae ATCC BAA-1705 fractional inhibitory concentration index incubated for 24 hrs in presence of levofloxacin by checkerboard assay; method in brief: as §2
[15] = system: Escherichia coli; assay: Synergistic antibacterial activity against Escherichia coli ATCC 25922 fractional inhibitory concentration incubated for 24 hrs in presence of vancomycin by checkerboard assay; method in brief: as §2
[16] = system: Klebsiella pneumoniae; assay: Synergistic antibacterial activity against Klebsiella pneumoniae ATCC BAA-1705 assessed as fractional inhibitory concentration index incubated for 24 hrs in presence of tobramycin by checkerboard assay; method in brief: as §2
[17] = system: Pseudomonas aeruginosa; assay: Synergistic antibacterial activity against Pseudomonas aeruginosa ATCC […] incubated for 24 hrs in presence of meropenem by checkerboard assay
[18] = system: Escherichia coli; assay: Synergistic antibacterial activity against Escherichia coli ATCC 25922 fractional inhibitory concentration index incubated for 24 hrs in presence of polymyxin B by checkerboard assay; method in brief: as §2
[19] = system: Staphylococcus aureus; assay: Synergistic antibacterial activity against methicillin resistant Staphylococcus aureus ATCC BAA-1556 incubated for 24 hrs in presence of clindamycin by checkerboard assay; method in brief: as §1
[20] = system: Klebsiella pneumoniae; assay: Synergistic antibacterial activity against Klebsiella pneumoniae ATCC BAA-1705 fractional inhibitory concentration incubated for 24 hrs in presence of levofloxacin by checkerboard assay; method in brief: as §2
[21] = system: Pseudomonas aeruginosa; assay: Synergistic antibacterial activity against Pseudomonas aeruginosa ATCC […] incubated for 24 hrs in presence of Ciprofloxacin by checkerboard assay
[22] = system: Pseudomonas aeruginosa; assay: Synergistic antibacterial activity against Pseudomonas aeruginosa ATCC […] fractional inhibitory concentration incubated for 24 hrs in presence of levofloxacin by checkerboard assay
[23] = system: Staphylococcus aureus; assay: Synergistic antibacterial activity against methicillin resistant Staphylococcus aureus ATCC BAA-1556 fractional inhibitory concentration incubated for 24 hrs in presence of metronidazole by checkerboard assay; method in brief: as §1
[24] = system: Escherichia coli; assay: Synergistic antibacterial activity against Escherichia coli ATCC 25922 fractional inhibitory concentration index incubated for 24 hrs in presence of vancomycin by checkerboard assay; method in brief: as §1
[25] = system: Pseudomonas aeruginosa; assay: Synergistic antibacterial activity against Pseudomonas aeruginosa ATCC […] fractional inhibitory concentration incubated for 24 hrs in presence of daptomycin by checkerboard assay
[26] = system: Klebsiella pneumoniae; assay: Synergistic antibacterial activity against Klebsiella pneumoniae ATCC BAA-1705 fractional inhibitory concentration incubated for 24 hrs in presence of metronidazole by checkerboard assay; method in brief: as §1
[27] = system: Escherichia coli; assay: Synergistic antibacterial activity against Escherichia coli ATCC 25922 fractional inhibitory concentration incubated for 24 hrs in presence of kanamycin by checkerboard assay; method in brief: as §2
[28] = system: Escherichia coli; assay: Synergistic antibacterial activity against Escherichia coli ATCC 25922 assessed as fractional inhibitory concentration index incubated for 24 hrs in presence of tetracycline by checkerboard assay; method in brief: as §2
[29] = system: Pseudomonas aeruginosa; assay: Synergistic antibacterial activity against Pseudomonas aeruginosa ATCC […] fractional inhibitory concentration incubated for 24 hrs in presence of vancomycin by checkerboard assay
[30] = system: Escherichia coli; assay: Synergistic antibacterial activity against Escherichia coli ATCC 25922 incubated for 24 hrs in presence of tetracycline by checkerboard assay; method in brief: as §2
[31] = system: Pseudomonas aeruginosa; assay: Synergistic antibacterial activity against Pseudomonas aeruginosa ATCC […] fractional inhibitory concentration index incubated for 24 hrs in presence of vancomycin by checkerboard assay
[32] = system: Escherichia coli; assay: Synergistic antibacterial activity against Escherichia coli ATCC 25922 fractional inhibitory concentration index incubated for 24 hrs in presence of kanamycin by checkerboard assay; method in brief: as §2
[33] = system: Pseudomonas aeruginosa; assay: Synergistic antibacterial activity against Pseudomonas aeruginosa ATCC […] fractional inhibitory concentration incubated for 24 hrs in presence of Ciprofloxacin by checkerboard assay
[34] = system: Klebsiella pneumoniae; assay: Synergistic antibacterial activity against Klebsiella pneumoniae ATCC BAA-1705 assessed as fractional inhibitory concentration incubated for 24 hrs in presence of tetracycline by checkerboard assay; method in brief: as §2
[35] = system: Staphylococcus aureus; assay: Synergistic antibacterial activity against methicillin resistant Staphylococcus aureus ATCC BAA-1556 fractional inhibitory concentration index incubated for 24 hrs in presence of Ciprofloxacin by checkerboard assay; method in brief: as §1
[36] = system: Klebsiella pneumoniae; assay: Synergistic antibacterial activity against Klebsiella pneumoniae ATCC BAA-1705 assessed as fractional inhibitory concentration index incubated for 24 hrs in presence of tetracycline by checkerboard assay; method in brief: as §2
[37] = system: Pseudomonas aeruginosa; assay: Synergistic antibacterial activity against Pseudomonas aeruginosa ATCC […] fractional inhibitory concentration index incubated for 24 hrs in presence of levofloxacin by checkerboard assay
[38] = system: Pseudomonas aeruginosa; assay: Synergistic antibacterial activity against Pseudomonas aeruginosa ATCC […] fractional inhibitory concentration incubated for 24 hrs in presence of meropenem by checkerboard assay

Compound	fractional inhibitory concentration index (FICI) [1]	MIC [2] [µg/mL]	fractional inhibitory concentration index (FICI) [3]	FIC [4]	FIC [5]	fractional inhibitory concentration index (FICI) [6]	FIC [7]	FIC [8]	MIC [9] [µg/mL]	FIC [10]	fractional inhibitory concentration index (FICI) [11]	fractional inhibitory concentration index (FICI) [12]	MIC [13] [µg/mL]	fractional inhibitory concentration index (FICI) [14]	FIC [15]	fractional inhibitory concentration index (FICI) [16]	MIC [17] [µg/mL]	fractional inhibitory concentration index (FICI) [18]	MIC [19] [µg/mL]	FIC [20]	other results
N=C(N)NCCC[C@@H]1NC(=O)[C@H](CCCNC(=N)N)NC(=O)[C@H](CCCNC(=N)N)NC(=O)[C@H](Cc2c[nH]c3ccccc23)NC(=O)[C@H](Cc2c[nH]c3ccccc23)NC(=O)[C@H](Cc2c[nH]c3ccccc23)NC(=O)[C@H](Cc2c[nH]c3ccccc23)NC(=O)[C@H](CCCNC(=N)N)NC(=O)[C@H](CCCNC(=N)N)NC1=O	0.375	0.125	0.375	0.125	0.125	0.375	0.25	0.0039	0.25	0.125	0.313	0.254	0.5	0.375	0.0313	0.375	0.125	0.375	0.0312	0.125	MIC [21]: 0.125 µg/mL; FIC [22]: 0.125; FIC [23]: 0.063; fractional inhibitory concentration index (FICI) [24]: 0.531; FIC [25]: 0.063; FIC [26]: 0.0313; FIC [27]: 0.25; fractional inhibitory concentration index (FICI) [28]: 0.375; FIC [29]: 0.063; MIC [30]: 1 µg/mL; fractional inhibitory concentration index (FICI) [31]: 0.313; fractional inhibitory concentration index (FICI) [32]: 0.5; FIC [33]: 0.25; FIC [34]: 0.125; fractional inhibitory concentration index (FICI) [35]: 0.625; fractional inhibitory concentration index (FICI) [36]: 0.375; fractional inhibitory concentration index (FICI) [37]: 0.375; FIC [38]: 0.125
N=C(N)NCCC[C@@H]1NC(=O)[C@H](CCCNC(=N)N)NC(=O)[C@H](CCCNC(=N)N)NC(=O)[C@H](CCCNC(=N)N)NC(=O)[C@H](Cc2c[nH]c3ccccc23)NC(=O)[C@H](Cc2c[nH]c3ccccc23)NC(=O)[C@H](Cc2c[nH]c3ccccc23)NC(=O)[C@H](Cc2c[nH]c3ccccc23)NC(=O)[C@H](CCCNC(=N)N)NC(=O)[C@H](CCCNC(=N)N)NC1=O (cyclo(RRRRRRWWWW))	0.5	0.0625	0.5	0.031	0.063	0.281	0.125	0.016	0.125	0.063	0.313	0.266	0.25	0.375	0.063	0.5	0.25	0.313	0.031	0.125	MIC [21]: 0.125 µg/mL; FIC [22]: 0.125; FIC [23]: 0.063; fractional inhibitory concentration index (FICI) [24]: 0.563; FIC [25]: 0.0156; FIC [26]: 0.063; FIC [27]: 0.125; fractional inhibitory concentration index (FICI) [28]: 0.313; FIC [29]: 0.0313; MIC [30]: 0.5 µg/mL; fractional inhibitory concentration index (FICI) [31]: 0.531; fractional inhibitory concentration index (FICI) [32]: 0.375; FIC [33]: 0.25; FIC [34]: 0.125; fractional inhibitory concentration index (FICI) [35]: 0.75; fractional inhibitory concentration index (FICI) [36]: 0.375; fractional inhibitory concentration index (FICI) [37]: 0.375; FIC [38]: 0.25
